Source: the EternaBench riboswitch data

Test system: MS2 coat protein
Assay: apparent Kd, MS2 coat protein; higher = weaker binding; RNA-MaP array; FMN 200 µM where present
Outline: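 The apparent Kd is reported as the median of filtered per-cluster binding-curve fits. To get these curves, designs transcribed by stalled E. coli RNA polymerase on Illumina sequencing-chip clusters were titrated with SNAP-549-labelled MS2 coat protein from 0.7 or 1.5 nM, doubling to 3 µM. Titrations were run without and then with constant ligand in 100 mM Tris-HCl pH 7.5, 80 mM KCl, 4 mM MgCl2, BSA, DTT, yeast tRNA and Tween-20, and green signal was normalised to red-channel RNA signal and control-cluster median Fmax.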

[1] = designed as: OFF switch for flavin mononucleotide, no ligand
[2] = ligand present: flavin mononucleotide, designed as: OFF switch for flavin mononucleotide
[3] = designed as: ON switch for flavin mononucleotide, no ligand
[4] = ligand present: flavin mononucleotide, designed as: ON switch for flavin mononucleotide

Sequence	apparent Kd [1]	apparent Kd [2]	apparent Kd [3]	apparent Kd [4]
AUGACAGGCAGAGCGCAACGGCGAACAUGAGGAUCACCCAUGUAGGAUAUGCUACACAAAGUGUAGCAGAAGGACAUGCGACGA	48.3 nM	206 nM	–	–
AUGAGUAAAGCAGGAUAUCUAUUGUCUCUGUAACAUGAGGAUCACCCAUGUAGAGAAGGGCUAAGUCUUACUCUUCGGAGUUGA	14.2 nM	13.7 nM	–	–
AUGCGUGGCUAGGAUAUUGAGGAAAUUAGUCAGCGAGAAGGAGCCACAUGAGGAUCACCCAUGUGGUGAAGCUC	15.5 nM	60.3 nM	–	–
AUGGAUAUCACAGGAUAUGAUAUGGAUACCAUAUCAGAAGGGUGAUCCAUCCUCUGUAAAUACAUGAGGAUCACCCAUGUGUCC	–	–	15.6 nM	15.6 nM
AUGGUGUGAUAGGAUAUUGCUGGGUCAACCUUUUAAGAAGGGUCUACAUGAGGAUCACCCAUGUGGGUGUCCCU	65.3 nM	60.2 nM	–	–
AUGGUUCGAUUAGGAUAUUAUAGAUUGAAUAGUAUGAUUUACAUGAGGAUCACCCAUGUUACAUAUAAGAAGGAAUCGAAUCAU	20.1 nM	11.6 nM	–	–
AUGUGAGCAGGAUAUGCAGGUGUGCCGGAAGAAAGAAGAGGACAUGAGGAUCACCCAUGUAGAAGGGCUAGCCC	49 nM	31.3 nM	–	–
AUGUGGUUCCCGGCCAUCGUGUACGAGGAUAUCCUCGAACAUGAGGAUCACCCAUGUAACGUUGUGGAGAAGGCGUACGCUUGG	–	–	130 nM	7.73 nM
AUGUUACAUGAGGAUCACCCAUGUGAGGAUAUGUGUACUGGUAAAAAAGUGUUUGGCCACAGAAGGCAUUUGGG	50.4 nM	148 nM	–	–
AUGUUUCAUGUAGGAUAUGCAUAGCGUUGCUAUGCAGAAGGACAUGAGGAUCACCCAUGUAUAUUAUCAUUACAUAUCAUACAU	45.7 nM	546 nM	–	–
AUUAAGAAUGAAGGAUAUCUAAGCGUAAACAAAAGAGAAGGUCAAUAGUACAUGAGGAUCACCCAUGUUAGAAUAGAUGGGAUA	117 nM	103 nM	–	–
AUUAUACAUGAGGAUCACCCAUGUAAUUAAUUAAUUAAGAUCAAGGAUAUCAGCUCGUUUAGAGCUGAGAAGGUGAUCACAUGU	–	–	356 nM	295 nM
AUUAUAUAGGAAGGAUAUAGAAUAUUAUUUUAACAUGAGGAUCACCCAUGUAACCUUAUGUGUAGCUAGAAGGUCCAUUUAUUA	97.5 nM	153 nM	–	–
AUUAUGACCGAGUUAUAGUUCCUAACAUGAGGAUCACCCAUGUAGGAUAUCAGCACGAUAAGUGCUGAGAAGGACAUCUCGGUC	13.3 nM	13.9 nM	–	–
AUUAUUUAUAGUUAUUGGUAAUUGACAGAAGGUGAAAGUGUCACAUGAGGAUCACCCAUGUUCUUCAAGGAUAUGUUGGUUUAC	–	–	37.6 nM	8.4 nM
AUUCGACAUGAGGAUCACCCAUGUAAGGAUAUGAUAGUUCUGAUAAGGGCUAGCCUAUUCAGAAGGUACGUGGC	35.5 nM	31.4 nM	–	–
AUUCGUGAGUAGGAUAUGCUGUUGCCAGAACGAGUAGAAGGACUCACAUGAGGAUCACCCAUGUGGUGUCUAAG	19.9 nM	170 nM	–	–
AUUGAGUGGUCAGGAUAUGUACGGCCUACCGCACAUGAGGAUCACCCAUGUCGCCAAGGAGGACGACAGAAGGGACAACGAAUG	–	–	43.5 nM	8.83 nM
AUUGUGUUAGGAUAUGCUUAUGCUGGGUAGUCCAGUAUGGAGUAGAAGGGACAUGAGGAUCACCCAUGUGCUCA	20.9 nM	21.2 nM	–	–
AUUGUGUUAGGAUAUGCUUAUGGUGGAUAGUCCAGUAUGAUGUAGAAGGGACAUGAGGAUCACCCAUGUGCUGA	46.9 nM	48.5 nM	–	–
AUUGUUCGAGAGAAGGGAACAUGAGGAUCACCCAUGUUACCUCACCUGGUGACGGAACUCCAAGUUCAGGAUAUCUCGAGCGAU	5.63 nM	8.59 nM	–	–
AUUUAAAUGUCAGGAUAUGUUAGUUUAUACAUAGUAGAAGGGAUAAUUAUACUCAUGUACAUGAGGAUCACCCAUGUUAAAUAA	–	–	206 nM	107 nM
AUUUAGAGAGGAUAUAUUAUGUGAAACAUGAGGAUCACCCAUGUAAUAUGAUGGAUAUAAAUAGAAGGCUCAUUUA	33 nM	24.4 nM	–	–
AUUUAGUGCGAGAAGGCGUGGUCACAUGAGGAUCACCCAUGUCAGUACACGAGGAUAUCGAUUCACUGUAUAAACACAAGUGAC	–	–	53.8 nM	6.22 nM
AUUUAUGGCCAGAAGGACAUGAGGAUCACCCAUGUAGGAUAUGGACGAUUUUACUCGGCGGUUUGUUUAGGAAGCACCGGCGGU	–	–	8 nM	6.32 nM
AUUUCGUUAUCAGGAUAUGGACAGGCCUGUCCGUAUUGAGACAGUAACAUGAGGAUCACCCAUGUCCAGAAGGGAUCGAAGUAU	57 nM	46.7 nM	–	–
AUUUUACAUGAGGAUCACCCAUGUUUUGGCGGGUCAGGAUAUAGAUCGGAUGAGUUCUGUCUAGAAGGGACAUGUA	–	–	77.5 nM	71.6 nM
AUUUUGCGAGGAUAUACAUGAGGAUCACCCAUGUACGCUCAGCAGGGUGAAGGCUCUUGUAGAAGGCGUUCUGA	88.2 nM	45.8 nM	–	–

Sequence	apparent Kd [1]	apparent Kd [2]	apparent Kd [3]	apparent Kd [4]
AUUUUGUGAGGAUAUCAGGUGUGCUAGCGUACUGGUACAUCUGAGAAGGCACAUGAGGAUCACCCAUGUUUAUU	26.6 nM	60 nM	–	–
CAAAAGGAAGGAUAUGCAUCGGGAGGUGCUCAGCAUCAAAUACAUGAGGAUCACCCAUGUAGAAGGUCUGAAAA	32.1 nM	85.7 nM	–	–
CAACUGAGCGUAAAUUACCUGAACAUGAGGAUCACCCAUGUGGAGGAUAUUGACUUAGCAAAACUCGAGAAGGCCACUGGGUAG	44.6 nM	18.5 nM	–	–
CAAUAUAACACAGGAUAUGUCUCGUUUACAUGAGGAUCACCCAUGUCCGAAACAGAAGGGUGACCCGAUAUAGGACGUUGGGUG	–	–	56.3 nM	18 nM
CAAUGCCUGUCGAUGCUCGACAUGAGGAUCACCCAUGUAUAGCAGGAUAUGCAGAACUGACUCGUGCAGAAGGGCUAUACCUAA	25.8 nM	61.1 nM	–	–
CAAUUUAUAACAGGAUAUGUAUUACAAUAGUUAAUAGAAGGGUUUAAUACAUGAGGAUCACCCAUGUCAUGUGUCAUAAUUACC	33.5 nM	28.8 nM	–	–
CAAUUUAUGUCAGGAUAUACAAUACAAUGAUUAGUAGAAGGGAUUAAUACAUGAGGAUCACCCAUGUCAUGUGUCAUAGUAACC	23.9 nM	19.4 nM	–	–
CAAUUUAUGUCAGGAUAUACAAUACAAUGAUUAGUAGAAGGGAUUAAUACAUGAGGAUCACCCAUGUCAUGUGUCAUCGUACCC	28.1 nM	23.3 nM	–	–
CACAUGGUUACAGGAUAUGUUAGGUUGCAGUUGAUUGGUUAUUAAAAUAUUACAGAAGGGUAAGACAUGAGGAUCACCCAUGUG	–	–	175 nM	97.5 nM
CACAUUUUAACAGGAUAUGUAAGGUUGUUUAUUAUUGCAUUUACACUCAUUACAGAAGGGUUAUACAUGAGGAUCACCCAUGUG	–	–	20.1 nM	14.5 nM
CACCGGCCCUAUGUGUUCUAGACAUGAGGAUCACCCAUGUAUAGAAGGGUCUUCGCGAAACGCAGACAGGAUAUGUACAGGAGU	6.31 nM	9.26 nM	–	–
CACCGUAACAGAGGAUAUCAAACAUGAGGAUCACCCAUGUAAUAAAUGAGAAUUUCGAAUGUACCUGAGAAGGCUGAAACCGGC	35.6 nM	41.1 nM	–	–
CACGCAUGUGGAGGAUAUGCAGUUAACAUAAGCGCAGAAGGCCACAUGAGGAUCACCCAUGUCCAGCAUUAGCUGAUGUUGAUC	385 nM	195 nM	–	–
CACGGCGUAUCAGGAUAUGUGGGUGUCUGGACAUGAGGAUCACCCAUGUAAACAGUAUUAGCCGUGCAGAAGGGAUCCGCUGUA	–	–	39 nM	65.2 nM
CACGUACAUGAGGAUCACCCAUGUUAGGAUAUGCCGGGUUAGAGCCAACUAAAAACCCGUAGAAGGGACGAAAC	23.1 nM	25.3 nM	–	–
CACGUCAGGAAACGGAGCGGCCAACAUGAGGAUCACCCAUGUGAGGAUAUGCCUACUAAAAGUAGGCAGAAGGCACAGAAGGCA	38.2 nM	160 nM	–	–
CACGUCCACACAGGAUAUGCUGGACUUUGUCCAGCAGAAGGGUGAAAACAUGAGGAUCACCCAUGUAGGACGUGUAUAUUUAAU	–	–	488 nM	43 nM
CAGAAGUCAGGAUAUGCAUGGCGGGACUUGCGUCGUGGCGUGCAGAAGGGACAUGAGGAUCACCCAUGUAAAGA	52.5 nM	62.4 nM	–	–
CAGAAGUCAGGAUAUGCAUGGCGGGACUUGCGUCGUGGCGUGCAGAAGGGACAUGAGGAUCACCCAUGUAAAGC	50.9 nM	51.2 nM	–	–
CAGAGGAUGUAAGGAUAUCGUCAGGAAUACUGACGAGAAGGUACAUGAGGAUCACCCAUGUAACUCUAAUAAUAAUAACCUCUG	12.6 nM	16.4 nM	–	–
CAGCCCUGAGGAUAUCCAUCCUUGUACAUGAGGAUCACCCAUGUUUCCCUCUGGGCUUUCGGAGAAGGCAGGUAUC	61 nM	61.7 nM	–	–
CAGCGAAAGCUGAAUCUGUAGAGAGAGGAUAUACAAGAUAUCAUCCAUACAUGAGGAUCACCCAUGUAGAAGGCUCUCUACAGU	5.03 nM	7.23 nM	–	–
CAGCGAUAGCUAAAGUAUCUAUCAGAGGAUAUUUAUGAAACAUGAGGAUCACCCAUGUGACACUGGGAGAAGGCUGAUAGAUAG	–	–	10.1 nM	5.25 nM
CAGCGAUAGCUGAACAAUCUAUCUGAGGAUAUCAUGAAUAAACAUGAGGAUCACCCAUGUAAAUAUGAGAAGGCAGAUAGAUUG	–	–	4.82 nM	4.78 nM
CAGCGAUAGCUGAACAAUCUAUCUGAGGAUAUUCAUAUUAAAACAUGAGGAUCACCCAUGUAUUGGGAGAAGGCAGAUAGAUUG	–	–	42.1 nM	6.53 nM
CAGCGCUGUCGAGAGGAUAUGCUGUGAUGGACAUGAGGAUCACCCAUGUUAGCGAUAGCAUUACUGUAGAAGGCUCUACAGCUGC	–	–	13.4 nM	12.8 nM
CAGCUGAAAGUGAGGAUAUAGACUGCUUCGGCAGUCUAGAAGGCACAUGAGGAUCACCCAUGUCUCAACAGCUG	16.6 nM	70.2 nM	–	–
